In the array DNA melting data of Ke et al. (doi:10.1101/2024.01.08.574731) one finds Tm and folding enthalpy data, which are given here for 36 sequences.

Data set [1] is described as follows: melting temperature; fluorescence melt of hairpins on a sequencing array, two-state fit, raised by 9.35 °C to match UV melts. To be noted: sodium 0.088 M. The method, boiled down:
(§1)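 Two-state fits, bootstrapped, provided melting temperature and folding enthalpy from Cy3 fluorescence normalised to pre-quench Cy3 and to control constructs. Library hairpins with annealed Cy3 and quencher oligos were imaged on a sequenced MiSeq flow cell in 50 mM Na-HEPES pH 8.0, 25 mM NaCl, at 2.5 °C intervals up to 60 °C. Four replicates were combined with inverse-variance weighting. A 9.35 °C upward shift was applied to fitted temperatures to match UV melts.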

The nature of data set [2]: folding enthalpy; higher = less favourable; fluorescence melt of hairpins on a sequencing array, two-state fit. To be noted: sodium 0.088 M. The method, boiled down: as §1

With GTAAAGCGAAAGCTCTAC (((.(((....))).))), in data set [1], the Tm is 35 °C. Besides, the folding enthalpy in data set [2] was -14.5 kcal/mol.
The matching figures for GTAAATGGAAACATTTAC (((((((....))))))): 51.3 °C and -31.5 kcal/mol.
On the same counts, the results for GTAACACCGAAAGGTTAC (((..(((....)))))) are 35.6 °C and -14.8 kcal/mol.
The matching figures for GTAACAGCGAAAGCTTAC (((..(((....)))))): 28.6 °C and -10.8 kcal/mol.
Consider GTAACCGAAAGGTGATAC ((((((....)))..))), for which the Tm in data set [1] turned out to be 30.7 °C. Moreover, the folding enthalpy in data set [2] is -12.9 kcal/mol.
The matching figures for GTAACCGAAAGGTGCTAC ((((((....)))..))): 39.1 °C and -13.1 kcal/mol.
The matching figures for GTAACCGGAAACGGTTGC (.(((((....))))).): 53.1 °C and -31.8 kcal/mol.
As to GTAACGCGAAAGCGCTAC (((.(((....))).))), the Tm in data set [1] amounted to 51.9 °C. Besides, the folding enthalpy in data set [2] was -19.6 kcal/mol.
With GTAACGGAAACGTTAC ((((((....)))))), the Tm in data set [1] stood at 56.3 °C. The folding enthalpy in data set [2] was -40.2 kcal/mol.
Turning to GTAACGGGAAACCGCTAC (((.(((....))).))), in data set [1], the Tm is 39.9 °C. Further, in data set [2], the folding enthalpy was -24.4 kcal/mol.
The matching figures for GTAACGGGAAACCGTTGC (.(((((....))))).): 52 °C and -21.2 kcal/mol.
On to GTAACGTCGAAAGACTAC (((..(((....)))))), for which the Tm in data set [1] worked out at 28.7 °C. In addition, in data set [2], the folding enthalpy was -11.2 kcal/mol.
On the same counts, the results for GTAACTGGAAACAGTTAC (((((((....))))))) are 56.1 °C and -41.6 kcal/mol.
The matching figures for GTAAGAACGAAAGTTTAC (((..(((....)))))): 24.3 °C and -8.19 kcal/mol.
Regarding GTAAGAGGAAACTCTCAC ((.((((....)))).)), the Tm in data set [1] was determined as 26.3 °C. The folding enthalpy in data set [2] was -14.8 kcal/mol.
The matching figures for GTAAGAGGAAACTCTTAC (((((((....))))))): 51 °C and -42.2 kcal/mol.
GTAAGCCCGAAAGGGTAC (((..(((....)))))): in data set [1], the Tm turned out to be 28.1 °C. Moreover, the folding enthalpy in data set [2] is -10.6 kcal/mol.
In the case of GTAAGCCGAAAGGCCTAC (((.(((....))).))), the Tm in data set [1] worked out at 39.4 °C. Moreover, in data set [2], the folding enthalpy was -13.7 kcal/mol.
As for GTAAGCGAAAGCTTTTAC ((((((....)))..))), the Tm in data set [1] turned out to be 29.7 °C. In data set [2], the folding enthalpy is -11.8 kcal/mol.
The matching figures for GTAAGCGGAAACGCCTAC (((.(((....))).))): 35.4 °C and -15.8 kcal/mol.
For GTAAGCGGAAACGTTTAC ((((.((....)).)))), in data set [1], the Tm was determined as 43 °C. In addition, the folding enthalpy in data set [2] was -28.2 kcal/mol.
The matching figures for GTAAGGCGAAAGCCATAC (((.(((....))).))): 44.8 °C and -15.3 kcal/mol.
The matching figures for GTAAGGCGAAAGCCCTAC (((.(((....))).))): 36 °C and -13.5 kcal/mol.
In the case of GTAAGGGGAAACCTTTAC ((((.((....)).)))), in data set [1], the Tm was 33.9 °C. For the same sequence, the folding enthalpy in data set [2] was -27.1 kcal/mol.
On the same counts, the results for GTAAGGGGAAACTCTTAC (((((.(....).))))) are 37.6 °C and -34.4 kcal/mol.
On the same counts, the results for GTAATAGGAAACTATTGC (.(((((....))))).) are 34.2 °C and -18.7 kcal/mol.
On the same counts, the results for GTAATAGGAAACTGTTAC ((((.((....)).)))) are 36.4 °C and -24.9 kcal/mol.
Regarding GTAATCACGAAAGTGTAC (((..(((....)))))), the Tm in data set [1] amounted to 29.3 °C. Also, the folding enthalpy in data set [2] was -10.9 kcal/mol.
For GTAATCCCGAAAGGGTAC (((..(((....)))))), the Tm in data set [1] worked out at 27.5 °C. Besides, the folding enthalpy in data set [2] was -11.1 kcal/mol.
With GTAATCGAAAGATTCTAC ((((((....)))..))), in data set [1], the Tm is 28.8 °C. For the same sequence, the folding enthalpy in data set [2] is -18.5 kcal/mol.
As to GTAATCGGAAACGATCAC ((.((((....)))).)), the Tm in data set [1] came out at 33.9 °C. Besides, the folding enthalpy in data set [2] was -25 kcal/mol.
The matching figures for GTAATGGAAACATTAC ((((((....)))))): 46.7 °C and -31.7 kcal/mol.
On the same counts, the results for GTAATGGGAAACCATCAC ((.((((....)))).)) are 28.8 °C and -17.7 kcal/mol.
The matching figures for GTAATTGGAAACAATCAC ((.((((....)))).)): 27.4 °C and -11.6 kcal/mol.
In the case of GTACACACGAAAGTGTAC (((..(((....)))))), in data set [1], the Tm is 46.5 °C. In addition, in data set [2], the folding enthalpy was -16.6 kcal/mol.
The matching figures for GTACACGAAAGTGAGTAC ((((((....)))..))): 36.5 °C and -15.6 kcal/mol.
